# Test results taken from PubChem BioAssay.
# Where “and” joins values, the source holds several entries; their conditions need not be identical. Identical values can stand only once. Calls of active or inactive are those of the source. Unless noted, no rule for the calls is given here.
# Experiments:
# [1] = biological target: Pantothenate synthetase (Mycobacterium tuberculosis (strain ATCC 25618 / H37Rv)) (UniProt P9WIL5); experiment: Coupled enzyme confirmation of inhibitors against recombinant Mtb PanC (AID 375); details: coupled enzyme assay; at 10 µM, stronger effect = higher value;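 also: 0% = full reaction with vehicle and 100% = no enzyme background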
# Sequence of Pantothenate synthetase (Mycobacterium tuberculosis (strain ATCC 25618 / H37Rv)) (P9WIL5 whole entry, looked up): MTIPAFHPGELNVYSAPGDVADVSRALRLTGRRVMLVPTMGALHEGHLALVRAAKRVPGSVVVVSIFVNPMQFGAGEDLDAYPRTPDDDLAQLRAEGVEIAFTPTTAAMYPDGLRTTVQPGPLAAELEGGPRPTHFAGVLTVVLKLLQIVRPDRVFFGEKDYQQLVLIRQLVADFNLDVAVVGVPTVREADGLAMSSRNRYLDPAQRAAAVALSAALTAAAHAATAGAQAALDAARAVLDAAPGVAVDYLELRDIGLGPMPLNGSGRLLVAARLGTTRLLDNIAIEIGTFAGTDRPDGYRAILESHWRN
# [2] = Her2 expression decrease, cell viability multiplex – SKBR3 breast tumor cells, AlphaScreen, ATP viability, primary screen (AID 461;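 active = Her2 level under about 52% in both replicate screens, with viability over 70% of control, limit read from the data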;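 as to Her2 level: lower value means less Her2 protein in the cells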;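 as to viability: percent of carrier control wells set as 100% viability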); details: SKBR3 Her2 protein level, 18-24 h, measured here: SKBR3 viability, ATP luminescence, at 10 µM
# [3] = biological target: Receptor tyrosine-protein kinase erbB-2 (Homo sapiens) (UniProt P04626); experiment: as above; details: 18-24 h, at 10 µM, stronger effect = lower value
# Sequence of Receptor tyrosine-protein kinase erbB-2 (Homo sapiens) (P04626 whole entry, looked up): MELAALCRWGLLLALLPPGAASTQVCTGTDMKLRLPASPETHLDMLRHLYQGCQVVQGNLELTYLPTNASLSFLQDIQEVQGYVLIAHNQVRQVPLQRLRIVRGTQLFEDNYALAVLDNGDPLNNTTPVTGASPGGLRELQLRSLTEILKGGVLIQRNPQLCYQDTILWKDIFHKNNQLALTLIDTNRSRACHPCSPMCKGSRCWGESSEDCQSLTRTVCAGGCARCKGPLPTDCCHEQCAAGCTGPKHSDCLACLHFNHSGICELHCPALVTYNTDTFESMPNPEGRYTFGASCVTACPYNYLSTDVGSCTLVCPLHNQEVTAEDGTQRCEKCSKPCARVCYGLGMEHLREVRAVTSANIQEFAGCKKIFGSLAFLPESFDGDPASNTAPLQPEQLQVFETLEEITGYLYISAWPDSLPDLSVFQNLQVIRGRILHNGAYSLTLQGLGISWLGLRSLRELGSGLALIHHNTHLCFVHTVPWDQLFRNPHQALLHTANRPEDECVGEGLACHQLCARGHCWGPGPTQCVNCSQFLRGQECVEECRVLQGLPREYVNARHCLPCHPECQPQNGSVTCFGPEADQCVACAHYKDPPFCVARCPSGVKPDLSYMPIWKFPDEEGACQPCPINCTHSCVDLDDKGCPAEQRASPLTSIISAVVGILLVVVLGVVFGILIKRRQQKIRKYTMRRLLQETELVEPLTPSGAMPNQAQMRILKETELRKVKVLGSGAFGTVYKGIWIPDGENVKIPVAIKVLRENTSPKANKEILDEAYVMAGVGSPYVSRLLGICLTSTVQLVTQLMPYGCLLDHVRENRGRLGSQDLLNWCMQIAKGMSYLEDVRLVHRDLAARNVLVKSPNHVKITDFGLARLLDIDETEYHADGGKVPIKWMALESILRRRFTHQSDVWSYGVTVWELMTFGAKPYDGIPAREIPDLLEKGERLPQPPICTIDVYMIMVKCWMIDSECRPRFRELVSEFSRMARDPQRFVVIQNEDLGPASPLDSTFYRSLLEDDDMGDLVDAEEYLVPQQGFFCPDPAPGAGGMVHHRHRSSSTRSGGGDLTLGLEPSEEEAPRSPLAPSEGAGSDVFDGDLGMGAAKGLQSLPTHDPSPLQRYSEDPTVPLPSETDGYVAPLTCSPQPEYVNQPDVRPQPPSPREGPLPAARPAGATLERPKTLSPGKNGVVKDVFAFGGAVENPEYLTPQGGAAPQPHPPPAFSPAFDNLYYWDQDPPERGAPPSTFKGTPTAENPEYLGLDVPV
# [4] = reduced viability of SK-BR-3 breast cancer cells – cell-based, 24 h, human, pilot screen (AID 572;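 active = viability at or below 10% of carrier control in both of two separate runs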;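 also: compound exposure lasted between 18 and 24 h rather than exactly 24 h; 100% = carrier-treated control wells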); details: SK-BR-3 viability, CellTiter-Glo luminescence, at 10 µM, stronger effect = lower value
# [5] = HUVEC growth inhibition – cell-based, human, primary screen (AID 575;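 active = viability at or below 30% in both replicate assays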;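 also: 100% = median of untreated cell wells with 0.1% DMSO on each plate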); details: HUVEC proliferation, CellTiter-Glo luminescence, 72 h; at 10 µM; stronger effect = lower value
# Outline: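 Test system: primary human umbilical vein endothelial cells. Quantity: 1250 cells/well. Compound: single 10 µM dose, 0.1% DMSO, from 5x medium stock. Timing: 72 h treatment at 37 °C. Detection: ATP-based CellTiter-Glo luminescent read. Benchmarks: vehicle and MePR control wells. Format: 384-well plates coated with collagen.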
# [6] = H69AR cell proliferation blockers – human, duplicate replicates, primary screen (AID 580;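 active = viability at or under a set limit in both replicates, limit being median viability minus 3 SD, cut at about 48% in these data, passing the limit was not always enough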;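 also: 100% = mean luminescence of untreated wells and 0% = no signal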); details: H69AR lung tumor cells viability, ATP luminescence, 72 h; at 10 µM; stronger effect = lower value
# [7] = MRP1 drug-resistance reversers in H69AR cells – cell-based, doxorubicin co-treatment, pilot screen (AID 601;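 active = viability loss from added drug above about 55%, and viability with drug at most 40%, in both replicates, limit read from the data, passing the limit was not always enough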); details: CellTiter-Glo, 72 h, at 10 µM; for differential viability (reversal): stronger effect = higher value
# [8] = yeast transport mutant growth inhibition pilot in 384-well plates, post-Golgi transport modulator project (AID 636; in the data active = inhibition above about 31%); details: absorbance 615 nm, about 18 h, stronger effect = higher value
# [9] = growth suppression of yeast trafficking mutant, preliminary HTS, modulators of trafficking downstream of Golgi apparatus project, 1536-format plate, OD 615 nm (AID 637; in the data active = inhibition above about 30%); details: yeast transport mutant growth, absorbance 615 nm, 18 h; stronger effect = higher value
# [10] = H69AR cells + 2 uM doxorubicin, measured here: viability with 2 uM doxorubicin, stronger effect = lower value
# [11] = H69AR cells, compound alone cytotoxicity
compound,measurement,setting,value
C=C(C)c1cccc(C(C)(C)NC(=O)NCC2CCCO2)c1 (stereo unspecified),inhibition,[1],2% (inactive)
CC(NC(=O)CSc1n[nH]c(=O)n1C1CC1)C12CC3CC(CC(C3)C1)C2 (stereo unspecified),inhibition,[1],3% (inactive)
COc1ccccc1C1(CC(=O)N2CCOCC2)CCOC(C(C)C)C1 (stereo unspecified),inhibition,[1],2% (inactive)
CCOC(=O)c1ccc(COC(=O)CCc2nc3ccccc3[nH]c2=O)o1,inhibition,[1],0% (inactive)
CCC(=O)Nc1cccc(Br)c1,inhibition,[1],2% (inactive)
COC(=O)c1ccc(CNC(=O)CSc2nc3sc(C)c(C)c3c(=O)n2C)o1,inhibition,[1],0% (inactive)
COc1ccc(N2CCN(C(=O)C(OC(C)=O)c3ccccc3)CC2)cc1 (stereo unspecified),inhibition,[1],3% (inactive)
O=C(Nc1ccc2c(c1)OCO2)c1ccc(Br)c(S(=O)(=O)N2CCCC2)c1,inhibition,[1],1% (inactive)
O=C(NCc1ccco1)c1c2c(nc3ccccc13)CCC2,inhibition,[1],0% (inactive)
CC(C)N(CCC(C(N)=O)(c1ccccc1)c1ccccn1)C(C)C (stereo unspecified),inhibition,[1],0% (inactive)
same,viability,[2],85%
same,Her2 level,[3],114% (inactive)
same,viability,[4],85% (inactive)
same,viability,[5],121% (inactive)
same,viability,[6],91.8% (inactive)
same,differential viability (reversal),[7]; H69AR cells + 2 uM doxorubicin,-15.8% (inactive)
same,viability,[7]; [10],108%
same,viability,[7]; [11],91.8%
Cc1cc(C(=O)Nc2nnc(C(F)(F)F)s2)no1,inhibition,[1],0% (inactive)
C[N+]1(C)CCc2cc3c(cc2[C@H]1[C@@H]1OC(=O)c2c1ccc1c2OCO1)OCO3,inhibition,[1],0% (inactive)
same,viability,[2],89.5%
same,Her2 level,[3],102% (inactive)
same,viability,[4],89.5% (inactive)
same,viability,[5],87.1% (inactive)
same,viability,[6],113% (inactive)
same,differential viability (reversal),[7]; H69AR cells + 2 uM doxorubicin,7.33% (inactive)
same,viability,[7]; [10],105%
same,viability,[7]; [11],113%
CCCCOCCCNC(=O)c1ccc(NC(C)=O)cc1,inhibition,[1],0% (inactive)
O=C(CCSc1ccccc1)N1CCN(C(=O)c2ccco2)CC1,inhibition,[1],0% (inactive)
CCCn1c(OC)nc2c1c(=O)n(C)c(=O)n2C,inhibition,[1],0% (inactive)
CN1C(=O)N(C)C(=O)C2(Cc3ccccc3N3CCOCC32)C1=O (stereo unspecified),inhibition,[1],0% (inactive)
same,viability,[2],104%
same,Her2 level,[3],88% (inactive)
same,viability,[4],104% (inactive)
same,viability,[5],94.8% (inactive)
same,viability,[6],102% (inactive)
same,differential viability (reversal),[7]; H69AR cells + 2 uM doxorubicin,8.12% (inactive)
same,viability,[7]; [10],94%
same,viability,[7]; [11],102%
same,inhibition,[8],-6.8% (inactive)
same,inhibition,[9],-2.86% (inactive)
O=C(c1sc2ccccc2c1Cl)N1CCC2(CC1)OCCO2,inhibition,[1],0% (inactive)
same,viability,[2],90.5%
same,Her2 level,[3],136% (inactive)
same,viability,[4],90.5% (inactive)
same,viability,[5],94.7% (inactive)
same,viability,[6],109% (inactive)
same,differential viability (reversal),[7]; H69AR cells + 2 uM doxorubicin,6.83% (inactive)
same,viability,[7]; [10],102%
same,viability,[7]; [11],109%
same,inhibition,[8],0.13% (inactive)
same,inhibition,[9],-7.5% (inactive)
CCOC(=O)c1cccc([P+](=O)O)c1,inhibition,[1],0% (inactive)
same,viability,[2],92.5%
same,Her2 level,[3],114% (inactive)
same,viability,[4],92.5% (inactive)
same,viability,[5],96.3% (inactive)
same,viability,[6],96.5% (inactive)
same,differential viability (reversal),[7]; H69AR cells + 2 uM doxorubicin,-0.595% (inactive)
same,viability,[7]; [10],97.1%
same,viability,[7]; [11],96.5%
same,inhibition,[8],3.95% (inactive)
same,inhibition,[9],-9.03% (inactive)
Cc1ccc(-n2c(O)c(C=NCCN3CCOCC3)c(=O)[nH]c2=O)cc1,inhibition,[1],3% (inactive)
same,viability,[2],124%
same,Her2 level,[3],96.5% (inactive)
same,viability,[4],124% (inactive)
same,viability,[5],93.4% (inactive)
same,viability,[6],102% (inactive)
same,differential viability (reversal),[7]; H69AR cells + 2 uM doxorubicin,8.65% (inactive)
same,viability,[7]; [10],93.5%
same,viability,[7]; [11],102%
same,inhibition,[8],-5.2% (inactive)
same,inhibition,[9],2.26% (inactive)
Cc1ccccc1NC1=NCCCS1,inhibition,[1],3% (inactive)
same,viability,[2],106%
same,Her2 level,[3],101% (inactive)
same,viability,[4],106% (inactive)
same,viability,[5],99.3% (inactive)
same,viability,[6],95.1% (inactive)
same,differential viability (reversal),[7]; H69AR cells + 2 uM doxorubicin,-1.09% (inactive)
same,viability,[7]; [10],96.1%
same,viability,[7]; [11],95.1%
same,inhibition,[8],-4.61% (inactive)
same,inhibition,[9],-0.67% (inactive)
CC[C@@H]1C(=O)OC[C@@H]1Cc1cncn1C,inhibition,[1],0% (inactive)
same,viability,[2],94%
same,Her2 level,[3],107% (inactive)
same,viability,[4],94% (inactive) and 104% (inactive)
same,viability,[5],101% (inactive) and 91.9% (inactive)
same,viability,[6],102% (inactive) and 96% (inactive)
same,differential viability (reversal),[7]; H69AR cells + 2 uM doxorubicin,12.4% (inactive) and -2.8% (inactive)
same,viability,[7]; [10],89.8% and 98.8%
same,viability,[7]; [11],102% and 96%
COc1cc(/C=N/n2cnnc2)ccc1OC(=O)N(C)C,inhibition,[1],6% (inactive)
same,viability,[2],97%
same,Her2 level,[3],96.5% (inactive)
same,viability,[4],97% (inactive)
same,viability,[5],99.5% (inactive)
same,viability,[6],102% (inactive)
same,differential viability (reversal),[7]; H69AR cells + 2 uM doxorubicin,9.57% (inactive)
same,viability,[7]; [10],92.7%
same,viability,[7]; [11],102%
same,inhibition,[8],-4.21% (inactive)
same,inhibition,[9],-2.06% (inactive)
